In brackets after ≈: the same amount, converted by molar mass.

The test system of the experiment is Trichophyton mentagrophytes. In words: Antifungal activity against Trichophyton mentagrophytes ATCC 9533. The format is functional. Put shortly:
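Microbial assay against Trichophyton mentagrophytes ATCC 9533. Compounds were tested at concentrations from 10 μg/mL to 10 ng/mL.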
Take `CC[C@H]1/C=C/C=C/CC[C@@H](O)[C@@H](C)[C@@H](O)C[C@@H](OC)C[C@@H](O)[C@H](C)[C@H](O)[C@@H](C)/C=C/C(=O)O[C@H]2C[C@@]3(CC[C@H](C)[C@H](C[C@@H](C)O)O3)O[C@@H](CC1)[C@H]2CCC(C)O` (stereo not given in full): 3 µg/mL (≈ 3.77 µM) was the least that counted as inhibitory (MIC).

Take `CC[C@@H](O)C[C@@H]1O[C@@]2(CC[C@@H]1C)C[C@@H]1OC(=O)/C=C/[C@H](C)[C@@H](O)[C@@H](C)[C@H](O)C[C@H](OC)C[C@H](O)[C@H](C)[C@H](O)CC/C=C/C=C/[C@H](CC)CC[C@H](O2)[C@H]1CCCO`: the MIC (in general, the least concentration at which growth counts as inhibited) stood at 1 µg/mL (≈ 1.26 µM).

The compound `CC[C@@H](O)C[C@@H]1O[C@@]2(CC[C@@H]1C)C[C@@H]1OC(=O)/C=C/[C@H](C)[C@@H](O)[C@@H](C)[C@H](O)C[C@H](OC)C[C@H](O)[C@H](C)[C@H](O)CC/C=C/C=C/[C@H](CC)CC[C@H](O2)[C@H]1CCC(C)O` (stereo not given in full) registered an MIC of 1 µg/mL (≈ 1.24 µM).

On to `CC[C@H]1/C=C/C=C/CC[C@@H](O)[C@@H](C)[C@@H](O)C[C@@H](OC)C[C@@H](O)[C@H](C)[C@H](O)[C@@H](C)/C=C/C(=O)O[C@H]2C[C@@]3(CC[C@H](C)[C@H](C[C@@H](C)O)O3)O[C@@H](CC1)[C@H]2CC`, for which the lowest concentration to inhibit growth (MIC) was 1 µg/mL (≈ 1.33 µM).

In turn, `CCC[C@H]1[C@@H]2C[C@@]3(CC[C@H](C)[C@H](C[C@@H](C)O)O3)O[C@H]1CC[C@@H](CC)/C=C/C=C/CC[C@@H](O)[C@@H](C)[C@@H](O)C[C@@H](OC)C[C@@H](O)[C@H](C)[C@H](O)[C@@H](C)/C=C/C(=O)O2` came in with an MIC of 3 µg/mL (≈ 3.92 µM).

In turn, `CCCC[C@H]1[C@@H]2C[C@@]3(CC[C@H](C)[C@H](C[C@@H](C)O)O3)O[C@H]1CC[C@@H](CC)/C=C/C=C/CC[C@@H](O)[C@@H](C)[C@@H](O)C[C@@H](OC)C[C@@H](O)[C@H](C)[C@H](O)[C@@H](C)/C=C/C(=O)O2` returned an MIC of 3 µg/mL (≈ 3.85 µM).

As for `CCC[C@H]1[C@@H]2C[C@@]3(CC[C@H](C)[C@H](C[C@H](O)CC)O3)O[C@H]1CC[C@@H](CC)/C=C/C=C/CC[C@@H](O)[C@@H](C)[C@@H](O)C[C@@H](OC)C[C@@H](O)[C@H](C)[C@H](O)[C@@H](C)/C=C/C(=O)O2`, the MIC came to 3 µg/mL (≈ 3.85 µM).

The compound `CCCCC[C@H]1[C@@H]2C[C@@]3(CC[C@H](C)[C@H](C[C@@H](C)O)O3)O[C@H]1CC[C@@H](CC)/C=C/C=C/CC[C@@H](O)[C@@H](C)[C@@H](O)C[C@@H](OC)C[C@@H](O)[C@H](C)[C@H](O)[C@@H](C)/C=C/C(=O)O2` registered an MIC of 3 µg/mL (≈ 3.78 µM).

In the case of `CC[C@H]1/C=C/C=C/CC[C@@H](O)[C@@H](C)[C@@H](O)C[C@@H](OC)C[C@@H](O)[C@H](C)[C@H](O)[C@@H](C)/C=C/C(=O)O[C@H]2C[C@@]3(CC[C@H](C)[C@H](C[C@@H](C)O)O3)O[C@@H](CC1)[C@H]2CCCO` [NEOMACLAFUNGIN A], the MIC was found to be 3 µg/mL (≈ 3.84 µM).

With `CC[C@@H]1/C=C/C=C/C[C@H](C)[C@H](O)[C@](C)(O)C(=O)[C@H](C)[C@@H](O)[C@H](C)C(=O)[C@H](C)[C@@H](O)[C@H](C)/C=C/C(=O)O[C@H]2[C@@H](C)[C@@H](CC1)O[C@@]1(CC[C@@H](C)[C@@H](C[C@H](C)O)O1)[C@@H]2C` [OLIGOMYCIN A], the MIC stood at 10 µg/mL (≈ 12.6 µM).

For the origin of these results see ChEMBL document CHEMBL2163187, “Neomaclafungins A-I: oligomycin-class macrolides from a marine-derived actinomycete” (2012).
